# Test results as given in ChEMBL document CHEMBL1123882, “Potential antitumor agents. 51. Synthesis and antitumor activity of substituted phenazine-1-carboxamides” (J Med Chem, 1987).
# Legend:
# [1] = Lipophilicity (HPLC); format: physicochemical
# L1210 = assay: Nanomolar concentration required to reduce the growth of L1210 cells in culture to 50% of control values after 70 h (in vitro); format: functional, cell-based; conditions: Mus musculus, L1210, 70 h
# Procedure, shortened: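 L1210 cells were grown in culture with drug for 70 h. IC50 is the drug concentration (nM) reducing growth to 50% of control values.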
# [2] = tested on: Lewis lung carcinoma cell line; assay: Average increase in life span of treated animals over control groups of tumor-bearing untreated animals when given at optimal dose;NA means no significant activity (in vivo); format: functional, organism-based; conditions: Mus musculus
# Procedure, shortened: (§1)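 Mice received drug ip as a solution in 0.1 mL 30% v/v EtOH/water at the optimal dose. For P388, 10^6 cells were inoculated ip and drug given on days 1, 5 and 9. For LL, 10^6 cells were inoculated iv and drug given on days 5, 9 and 13. ILS is the mean life-span increase over untreated tumor-bearing controls, significant above 20% (P388) or 40% (LL). Groups were of six. NA means no significant activity up to acutely toxic doses.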
# P388 [3] = assay: Optimal dose in mg/kg administered intraperitoneally on days 1,5 and 9 required to inhibit the growth of P388 leukemia cells was determined (in vivo); format: functional, Mus musculus
# Procedure, shortened: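 Mice were inoculated ip with 10^6 P388 cells. Drug was given ip as a solution in 0.1 mL 30% v/v EtOH/water on days 1, 5 and 9. The optimal dose (mg/kg per day) is the one giving maximal increase in life span; survivors were scored at 50 days, in groups of six.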
# P388 [4] = assay: (§2) Average increase in life span of treated animals over control groups of tumor-bearing untreated animals when given at optimal dose (in vivo); format: functional, Mus musculus
# Procedure, shortened: (§3)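 Mice inoculated ip with 10^6 P388 cells (drug ip on days 1, 5, 9) or iv with 10^6 Lewis lung cells (drug ip on days 5, 9, 13). Drug given as a solution in 0.1 mL 30% v/v EtOH/water, in mg/kg per day. Value is the average life-span increase versus untreated tumor-bearing controls at the optimal dose. Significance thresholds: ILS >20% (P388), >40% (LL). Groups of six.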
# [5] = tested on: Lewis lung carcinoma cell line; assay: (§4) Optimal dose required after intraperitoneal administration on days 5,9 and 13 to inhibit the growth of lewis lung carcinoma (LL) cells was determined (in vivo); format: functional, Mus musculus
# Procedure, shortened: (§5)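 Mice were inoculated iv with 10^6 Lewis lung cells. Drug was given ip in 0.1 mL 30% v/v EtOH/water on days 5, 9 and 13. The optimal dose (mg/kg per day) is the one giving maximal increase in life span; survivors were scored at 60 days, in groups of six.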
# [6] = tested on: Lewis lung carcinoma cell line; assay: Average increase in life span of treated animals over control groups of tumor-bearing untreated animals when given at optimal dose of 25 mg/kg/day; NA means no significant activity (in vivo); format: functional, organism-based; conditions: Mus musculus, in the assay text read “225 mg/kg/day” for “25 mg/kg/day”; procedure, shortened: as §1
# P388 [7] = assay: Average increase in life span of treated animals over control groups of tumor-bearing untreated animals when given at optimal dose of 150 mg/kg/day;NA means no significant activity (in vivo); format: functional, organism-based; conditions: Mus musculus; procedure, shortened: as §1
# [8] = tested on: Lewis lung carcinoma cell line; assay: Average increase in life span of treated animals over control groups of tumor-bearing untreated animals when given at optimal dose;NA means no significant effect (in vivo); format: functional, organism-based; conditions: Mus musculus; procedure, shortened: as §1
# [9] = as §2; format: functional, Mus musculus; procedure, shortened: as §3
# [10] = as §4; format: functional, Mus musculus; procedure, shortened: as §5
# [11] = tested on: Lewis lung carcinoma cell line; assay: (§6) Average increase in life span of treated animals over control groups of tumor-bearing untreated animals when given at optimal dose; NA means no significant activity (in vivo); format: functional, organism-based; conditions: Mus musculus; procedure, shortened: as §1
# P388 [12] = assay: as §6; format: functional, organism-based; conditions: Mus musculus; procedure, shortened: as §1
SMILES,Rm [1],IC50 (L1210) [nM],ILS max [2],OD (P388 [3]) [mg/kg/day],ILS max (P388 [4]),OD [5] [mg/kg/day],ILSmax [6],ILSmax (P388 [7]),ILS max [8],ILS max [9],OD [10] [mg/kg/day],ILSmax [11],ILSmax (P388 [12])
CN(C)CCCCNC(=O)c1cccc2nc3ccccc3nc12,-0.11,1170,Not significant,150,49,225,,,,,,,
CN(C)CCCNC(=O)c1cccc2nc3ccccc3nc12,-0.21,1500,,150,,225,Not significant,Not significant,,,,,
Cc1ccc(C(=O)NCCN(C)C)c2nc3ccccc3nc12,0.08,400,,100,28,150,,,Not significant,,,,
CN(C)CCNC(=O)c1cccc2c1nc1ccccc1[n+]2[O-],-0.58,3000,,150,81,,,,,51,150,,
O=C(NCCN1CCOCC1)c1cccc2nc3ccccc3nc12,-0.21,11000,,225,,225,,,,,,Not significant,Not significant
